Laboratory results taken from ChEMBL document CHEMBL5712902, “Enhanced Anti-lymphoma Activity of CAR19-iNKT Cells Underpinned by Dual CD19 and CD1d Targeting” (Cancer Cell, 2018).
Activity calls are given as the source filed them. No cut-off for these calls is given here.

Assays:
U-266 [1] = test: Upregulation of CD1D protein expression in human U-266 cells at 10^-6 M upto 96 hrs by flow cytometric analysis; format: functional, cell-based; details: dose 1.0 10^-6M
How it was run: (§1)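 U266 cells were harvested in exponential growth and treated with 10^-6 M ATRA, 10^-6 M GSK343, or both, each diluted from a 1 mM 1000x PBS stock. Vehicle control was 0.01% DMSO. Incubation ran up to 96 hr, then CD1D mRNA was read by RT-PCR or CD1d protein by flow cytometry at set time points.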

U-266 [2] = test: Upregulation of CD1D mRNA expression in human U-266 cells at 10^-6 M upto 96 hrs by RT-PCR analysis; format: functional, cell-based; details: dose 1.0 10^-6M; how it was run: as §1
[3] = Cytotoxicity against human CLL cells assessed as reduction in cell viability at 10^-6 M after 48 to 96 hrs by tryphan blue assay; format: toxicity, cell-based; details: 1 µM, time 48-96 hrs, dose 1 10^-6M
U-266 [4] = test: Upregulation of CD1D protein expression in human U-266 cells at 10^-6 M upto 96 hrs in presence of GSK343 by flow cytometric analysis; format: functional, cell-based; details: dose 1.0 10^-6M; how it was run: as §1
U-266 [5] = test: Upregulation of CD1D mRNA expression in human U-266 cells at 10^-6 M upto 96 hrs in presence of GSK343 by RT-PCR analysis; format: functional, cell-based; details: dose 1.0 10^-6M; how it was run: as §1
CLL cell [6] = test: Upregulation of CD1D mRNA expression in human CLL cells at 10^-6 M upto 96 hrs by RT-PCR analysis; format: functional, cell-based; details: dose 1.0 10^-6M
How it was run: (§2)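 Primary CLL cells were treated with 10^-6 M ATRA, freshly prepared in DMSO, protected from light and diluted to a 1 mM 1000x stock in PBS. Vehicle control was 0.01% DMSO. Cells were incubated for up to 96 hr, then CD1d was read by RT-PCR for mRNA or flow cytometry for surface protein at set time points.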

CLL cell [7] = test: Upregulation of CD1D protein expression in human CLL cells at 10^-6 M upto 96 hrs by flow cytometric analysis; format: functional, cell-based; details: dose 1.0 10^-6M; how it was run: as §2

CCCc1cc(C)[nH]c(=O)c1CNC(=O)c1cc(-c2ccnc(N3CCN(C)CC3)c2)cc2c1cnn2C(C)C
Activity (U-266 [1]): inactive | Activity (U-266 [2]): inactive

CC1=C(/C=C/C(C)=C/C=C/C(C)=C/C(=O)O)C(C)(C)CCC1 [TRETINOIN]
Activity [3]: Non-Toxic | Activity (U-266 [4]): Active | Activity (U-266 [5]): Active | Activity (CLL cell [6]): Active | Activity (CLL cell [7]): Active
